From ChEMBL document CHEMBL1149101, “New antibacterial agents derived from the DNA gyrase inhibitor cyclothialidine” (J Med Chem, 2004)
≈ marks a conversion by molar mass, not a printed value.

Key:
[1] = system: Micrococcus luteus; test: Minimum inhibitory concentration against Micrococcus luteus ATCC 8340; type: functional
In short: (§1)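 Agar dilution per NCCLS in BB2 agar + 1% Isovitalex + 7.5% sheep blood + menadione, compound added to melted medium at 50 °C. About 10⁴ CFU/spot from diluted overnight cultures, multipoint-inoculated.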

[2] = molecular target: DNA gyrase (Escherichia coli) (UniProt P0AES6+P0AES4)
[3] = system: Neisseria meningitidis; test: Minimum inhibitory concentration against Neisseria meningitides 69480; type: functional; in short: as §1
[4] = system: Staphylococcus aureus; test: Minimum inhibitory concentration against Staphylococcus aureus Smith; type: functional; conditions: Staphylococcus aureus; read-out: MIC
In short: (§2)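 NCCLS agar dilution on Mueller–Hinton agar, compound incorporated into melted medium at 50 °C. Inoculum about 10⁴ CFU/spot from diluted overnight cultures, multipoint-applied.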

[5] = system: Staphylococcus aureus; test: Minimum inhibitory concentration against Staphylococcus aureus ATCC 25923; type: functional; conditions: Staphylococcus aureus, ATCC 25923; read-out: MIC; in short: as §2

Row | Structure (SMILES) | MIC [1] | MNEC [2] | MIC [3] | MIC [4] | MIC [5]
1 | COC(=O)[C@@H]1CSCc2c(O)ccc(C)c2C(=O)OCC(NC(=O)OC(C)(C)C)C(=O)N1 (stereo partly specified) | 32 µg/mL (≈ 68.3 µM) | 1 µg/mL | – | – | –
2 | COC(=O)[C@H]1CSCc2c(O)cc(O)c(C)c2C(=O)OC[C@H](NC(=O)OC(C)(C)C)C(=O)N1 | 128 µg/mL (≈ 264 µM) | 4 µg/mL | 128 µg/mL (≈ 264 µM) | – | –
3 | COC(=O)[C@@H]1CSCc2c(O)cccc2C(=O)OCC(NC(=O)[C@H](CO)NC(=O)OC(C)(C)C)C(=O)N1 (stereo partly specified) | 64 µg/mL (≈ 118 µM) | 0.4 µg/mL | 32 µg/mL (≈ 59.1 µM) | – | –
4 | Cc1c(O)cc(O)c2c1C(=O)OCCC(=O)NCCSC2 | > 128 µg/mL | 20 µg/mL | – | – | –
5 | COC(=O)c1c(C)c(OC)cc(O)c1CSC[C@H](/N=C(/C)S)C(=O)OC | – | 0.2 µg/mL | – | 8 µg/mL (≈ 19.9 µM) | 16 µg/mL (≈ 39.8 µM)
6 | COC(=O)[C@@H]1CSCc2c(O)cccc2C(=O)OCC(NC(=O)OC(C)(C)C)C(=O)N1 (stereo partly specified) | > 128 µg/mL | > 1 µg/mL | – | – | –
7 | COC(=O)[C@@H]1CSCc2ccccc2C(=O)OCC(NC(=O)OC(C)(C)C)C(=O)N1 (stereo partly specified) | – | > 1 µg/mL | – | – | –
8 | COC(=O)[C@@H]1CSCc2c(O)cc(O)c(C)c2C(=O)OCCC(=O)N1 | 16 µg/mL (≈ 43.3 µM) | 0.25 µg/mL | 32 µg/mL (≈ 86.6 µM) | – | –
9 | COC(=O)[C@@H]1CSCc2c(OC)cc(O)c(C)c2C(=O)OCC(NC(=O)OC(C)(C)C)C(=O)N1 (stereo partly specified) | > 128 µg/mL | > 1 µg/mL | 128 µg/mL (≈ 257 µM) | – | –
10 | COC(=O)[C@@H]1CSCc2cccc(C)c2C(=O)OCC(NC(=O)OC(C)(C)C)C(=O)N1 (stereo partly specified) | – | > 1 µg/mL | – | – | –
11 | Cc1c(O)cc(O)c2c1C(=O)OCC(NC(=O)OC(C)(C)C)C(=O)NCCSC2 (stereo unspecified) | 32 µg/mL (≈ 75 µM) | 1 µg/mL | – | – | –
12 | COC(=O)c1c(C)c(OC)cc(O)c1CSC[C@H](NC(C)=O)C(=O)OC | – | 2 µg/mL | – | > 64 µg/mL | > 64 µg/mL
13 | COC(=O)[C@@H]1CSCc2c(O)cc(O)cc2C(=O)OCC(NC(=O)OC(C)(C)C)C(=O)N1 (stereo partly specified) | 128 µg/mL (≈ 272 µM) | 0.5 µg/mL | 128 µg/mL (≈ 272 µM) | – | –
14 | COC(=O)[C@@H]1CSCc2c(O)cc(O)c(C)c2C(=O)OC[C@H](NC(=O)OC(C)(C)C)C(=O)N1 | 128 µg/mL (≈ 264 µM) | 10 µg/mL | 128 µg/mL (≈ 264 µM) | – | –
15 | COC(=O)[C@@H]1CSCc2ccc(O)c(C)c2C(=O)OCC(NC(=O)OC(C)(C)C)C(=O)N1 (stereo partly specified) | > 128 µg/mL | > 100 µg/mL | – | – | –

Second part, the molecule after the results:

Row | MIC [1] | MNEC [2] | MIC [3] | MIC [4] | MIC [5] | Structure (SMILES)
16 | – | 0.004 µg/mL | – | – | – | COc1cc(O)c2c(c1C)C(=O)OCCC/C(S)=N/[C@H](c1nc(C)no1)CSC2
17 | – | 0.5 µg/mL | – | 16 µg/mL (≈ 36.2 µM) | 32 µg/mL (≈ 72.5 µM) | COC(=O)[C@@H]1CSCc2c(O)cc(OC)c(C)c2C(=O)OCCCCC/C(S)=N/1
18 | – | > 1 µg/mL | – | > 64 µg/mL | > 64 µg/mL | COC(=O)[C@@H]1CSCc2c(O)cc(OC)c(C)c2C(=O)OCCCCCCC(=O)N1
19 | – | 0.01 µg/mL | – | – | – | COc1cc(O)c2c(c1C)C(=O)O[C@H](CO)C/C(S)=N/[C@H](c1nc(C)no1)CSC2
20 | – | > 1 µg/mL | – | > 64 µg/mL | > 64 µg/mL | COC(=O)[C@@H]1CSCc2c(O)cc(OC)c(C)c2C(=O)OCC(=O)N1
21 | – | 0.002 µg/mL | – | – | – | COc1cc(O)c2c(c1C)C(=O)CCCCC/C(S)=N/[C@H](c1nc(CNC(C)C)no1)CSC2.Cl
22 | – | > 1 µg/mL | – | – | – | COC(=O)[C@@H]1CSCc2c(O)cc(OC)c(C)c2C(=O)OCCCCCCCC/C(S)=N/1
23 | – | 2 µg/mL | – | 32 µg/mL (≈ 75.2 µM) | > 64 µg/mL | COC(=O)[C@@H]1CSCc2c(O)cc(OC)c(C)c2C(=O)OCCCCCC(=O)N1
24 | – | 0.01 µg/mL | – | – | – | COc1cc(O)c2c(c1C)C(=O)O[C@H](CO)CC/C(S)=N/[C@H](c1nc(C)no1)CSC2
25 | – | > 1 µg/mL | – | – | – | COC(=O)[C@@H]1CSCc2c(O)cc(OC)c(C)c2C(=O)OCCCCCCCCC(=O)N1
26 | – | 0.5 µg/mL | – | 16 µg/mL (≈ 35.1 µM) | 16 µg/mL (≈ 35.1 µM) | COC(=O)[C@@H]1CSCc2c(O)cc(OC)c(C)c2C(=O)OCCCCCC/C(S)=N/1
27 | – | 0.2 µg/mL | – | > 64 µg/mL | > 64 µg/mL | COC(=O)[C@@H]1CSCc2c(O)cc(OC)c(C)c2C(=O)OC/C(S)=N/1
28 | – | 2 µg/mL | – | 32 µg/mL (≈ 80.5 µM) | 64 µg/mL (≈ 161 µM) | COC(=O)[C@@H]1CSCc2c(O)cc(OC)c(C)c2C(=O)OCCCC(=O)N1
29 | – | 0.4 µg/mL | – | 2 µg/mL (≈ 4.84 µM) | 4 µg/mL (≈ 9.67 µM) | COC(=O)[C@@H]1CSCc2c(O)cc(OC)c(C)c2C(=O)OCCC/C(S)=N/1
